This note sets out measurements from ChEMBL document CHEMBL3414544, “PAINS in the assay: chemical mechanisms of assay interference and promiscuous enzymatic inhibition observed during a sulfhydryl-scavenging HTS” (J Med Chem, 2015).

The source made the active and inactive calls. Unless noted, no cut-off for these calls is given here.

Data set [1] addresses Histone acetyltransferase GCN5 (Saccharomyces cerevisiae S288c, UniProt Q03330). Put plainly: Inhibition of yeast histone acetyltransferase Gcn5-Ada2-Ada3 complex using tetramer and [3H]-acetyl-CoA assessed as acetate incorporation after 30 mins by liquid scintillation counting.
Data set [2] has as its target T1, Histone acetyltransferase p300 (Homo sapiens, UniProt Q09472). Put plainly: Inhibition of recombinant histone acetyltransferase p300 (unknown origin) using dH3-H4 tetramer and [3H]-acetyl-CoA assessed as acetate incorporation […] by liquid scintillation counting.
The target in data set [3] is T1, Histone acetyltransferase p300. Put plainly: Inhibition of recombinant histone acetyltransferase p300 (unknown origin) using dH3-H4 tetramer and [3H]-acetyl-CoA assessed as acetate incorporation after 5 mins by liquid scintillation counting in presence of 1 mM DTT.
Data set [4] has as its target T2, Histone acetyltransferase RTT109 (Saccharomyces cerevisiae (strain ATCC 204508 / S288c) (Baker's yeast)) (UniProt Q07794).
T2 sequence (whole entry): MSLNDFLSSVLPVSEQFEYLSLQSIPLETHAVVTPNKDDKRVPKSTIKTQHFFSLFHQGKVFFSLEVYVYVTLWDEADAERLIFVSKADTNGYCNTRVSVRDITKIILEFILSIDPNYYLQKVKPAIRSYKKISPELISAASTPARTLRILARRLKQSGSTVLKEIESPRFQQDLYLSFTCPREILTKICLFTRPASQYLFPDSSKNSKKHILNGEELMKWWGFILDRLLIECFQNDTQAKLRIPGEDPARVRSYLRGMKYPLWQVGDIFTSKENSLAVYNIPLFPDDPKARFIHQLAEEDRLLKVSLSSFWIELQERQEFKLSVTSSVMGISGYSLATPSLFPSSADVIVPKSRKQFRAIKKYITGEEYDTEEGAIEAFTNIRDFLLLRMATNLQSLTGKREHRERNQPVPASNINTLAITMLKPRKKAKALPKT
Put plainly: Inhibition of Vps75-stimulated recombinant Saccharomyces cerevisiae histone acetyltransferase Rtt109 using [3H]-acetyl-CoA assessed as acetate incorporation […] by liquid scintillation counting in presence of 1 mM DTT.

The target in data set [5] is Histone acetyltransferase GCN5 (Saccharomyces cerevisiae S288c) (UniProt Q03330). Put plainly: Inhibition of yeast histone acetyltransferase Gcn5-Ada2-Ada3 complex using tetramer and [3H]-acetyl-CoA assessed as acetate incorporation […] by liquid scintillation counting in presence of 1 mM DTT.
A short description of data set [6]: Fluorescence quenching assessed as fluorescence signal reduction at 10 uM after 10 mins. It counts as physicochemical. A digest of the protocol:
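CPM (20 μM final) and CoA (5 μM final) reacted to completion in assay buffer (stable plateau, usually ~5 min); adduct solution added to wells preplated with compound; shaken 5 min, equilibrated 5 min at room temperature; fluorescence intensity read as percent signal reduction versus DMSO controls. Flagged as quencher at >20% signal reduction at 10 μM final compound.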

Data set [7] deals with T2, Histone acetyltransferase RTT109 (Saccharomyces cerevisiae (strain ATCC 204508 / S288c) (Baker's yeast)). Put plainly: Inhibition of Vps75-stimulated recombinant Saccharomyces cerevisiae histone acetyltransferase Rtt109 assessed as H3K56 acetylated product at […] after 45 mins by Slot bolt inhibiton assay.
Data set [8] is described as follows: Fluorescence quenching in HTS buffer with […] CoA assessed as fluorescence signal reduction at 10 uM after 10 mins. It counts as physicochemical.
The nature of data set [9]: Fluorescence quenching in HTS buffer with 20 uM 7-diethylamino-3-(4'-maleimidyl-phenyl)-4-methylcoumarin assessed as fluorescence signal reduction at 10 uM after 10 mins. It counts as physicochemical.
For data set [10], the target named is T2, Histone acetyltransferase RTT109 (Saccharomyces cerevisiae (strain ATCC 204508 / S288c) (Baker's yeast)). Put plainly: Inhibition of Vps75-stimulated recombinant Saccharomyces cerevisiae histone acetyltransferase Rtt109 assessed as H3K27 acetylated product at […] after 45 mins by Slot bolt inhibiton assay.
Data set [11] can be described thus: Fluorescence quenching in HTS buffer assessed as fluorescence signal reduction at 10 uM after 10 mins. The format is physicochemical.
For data set [12], the target named is T3, Histone acetyltransferase RTT109 (Saccharomyces cerevisiae (strain ATCC 204508 / S288c) (Baker's yeast), UniProt Q07794).
T3 sequence (Q07794 whole entry): T2 sequence (whole entry)
Put plainly: Inhibition of Vps75-stimulated recombinant Saccharomyces cerevisiae histone acetyltransferase Rtt109 using [3H]-acetyl-CoA assessed as acetate incorporation after 30 mins by liquid scintillation counting.

The target in data set [13] is T3, Histone acetyltransferase RTT109. Put plainly: Inhibition of Vps75-stimulated recombinant Saccharomyces cerevisiae histone acetyltransferase Rtt109 using Asf1-dH3-H4 as substrate assessed as coenzyme A production after 45 mins by CPM based HTS assay. A digest of the protocol:
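Recombinant Rtt109–Vps75 at 50 nM, with Asf1–dH3–H4 as substrate and acetyl-CoA as acetyl donor. Buffer contained freshly prepared 0.01% Triton X-100. The CoA product was detected by fluorescence of its CPM adduct. Plates had Z′ ≥0.5. IC50 came from a four-parameter variable-slope fit.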

T1 sequence (Q09472 whole entry): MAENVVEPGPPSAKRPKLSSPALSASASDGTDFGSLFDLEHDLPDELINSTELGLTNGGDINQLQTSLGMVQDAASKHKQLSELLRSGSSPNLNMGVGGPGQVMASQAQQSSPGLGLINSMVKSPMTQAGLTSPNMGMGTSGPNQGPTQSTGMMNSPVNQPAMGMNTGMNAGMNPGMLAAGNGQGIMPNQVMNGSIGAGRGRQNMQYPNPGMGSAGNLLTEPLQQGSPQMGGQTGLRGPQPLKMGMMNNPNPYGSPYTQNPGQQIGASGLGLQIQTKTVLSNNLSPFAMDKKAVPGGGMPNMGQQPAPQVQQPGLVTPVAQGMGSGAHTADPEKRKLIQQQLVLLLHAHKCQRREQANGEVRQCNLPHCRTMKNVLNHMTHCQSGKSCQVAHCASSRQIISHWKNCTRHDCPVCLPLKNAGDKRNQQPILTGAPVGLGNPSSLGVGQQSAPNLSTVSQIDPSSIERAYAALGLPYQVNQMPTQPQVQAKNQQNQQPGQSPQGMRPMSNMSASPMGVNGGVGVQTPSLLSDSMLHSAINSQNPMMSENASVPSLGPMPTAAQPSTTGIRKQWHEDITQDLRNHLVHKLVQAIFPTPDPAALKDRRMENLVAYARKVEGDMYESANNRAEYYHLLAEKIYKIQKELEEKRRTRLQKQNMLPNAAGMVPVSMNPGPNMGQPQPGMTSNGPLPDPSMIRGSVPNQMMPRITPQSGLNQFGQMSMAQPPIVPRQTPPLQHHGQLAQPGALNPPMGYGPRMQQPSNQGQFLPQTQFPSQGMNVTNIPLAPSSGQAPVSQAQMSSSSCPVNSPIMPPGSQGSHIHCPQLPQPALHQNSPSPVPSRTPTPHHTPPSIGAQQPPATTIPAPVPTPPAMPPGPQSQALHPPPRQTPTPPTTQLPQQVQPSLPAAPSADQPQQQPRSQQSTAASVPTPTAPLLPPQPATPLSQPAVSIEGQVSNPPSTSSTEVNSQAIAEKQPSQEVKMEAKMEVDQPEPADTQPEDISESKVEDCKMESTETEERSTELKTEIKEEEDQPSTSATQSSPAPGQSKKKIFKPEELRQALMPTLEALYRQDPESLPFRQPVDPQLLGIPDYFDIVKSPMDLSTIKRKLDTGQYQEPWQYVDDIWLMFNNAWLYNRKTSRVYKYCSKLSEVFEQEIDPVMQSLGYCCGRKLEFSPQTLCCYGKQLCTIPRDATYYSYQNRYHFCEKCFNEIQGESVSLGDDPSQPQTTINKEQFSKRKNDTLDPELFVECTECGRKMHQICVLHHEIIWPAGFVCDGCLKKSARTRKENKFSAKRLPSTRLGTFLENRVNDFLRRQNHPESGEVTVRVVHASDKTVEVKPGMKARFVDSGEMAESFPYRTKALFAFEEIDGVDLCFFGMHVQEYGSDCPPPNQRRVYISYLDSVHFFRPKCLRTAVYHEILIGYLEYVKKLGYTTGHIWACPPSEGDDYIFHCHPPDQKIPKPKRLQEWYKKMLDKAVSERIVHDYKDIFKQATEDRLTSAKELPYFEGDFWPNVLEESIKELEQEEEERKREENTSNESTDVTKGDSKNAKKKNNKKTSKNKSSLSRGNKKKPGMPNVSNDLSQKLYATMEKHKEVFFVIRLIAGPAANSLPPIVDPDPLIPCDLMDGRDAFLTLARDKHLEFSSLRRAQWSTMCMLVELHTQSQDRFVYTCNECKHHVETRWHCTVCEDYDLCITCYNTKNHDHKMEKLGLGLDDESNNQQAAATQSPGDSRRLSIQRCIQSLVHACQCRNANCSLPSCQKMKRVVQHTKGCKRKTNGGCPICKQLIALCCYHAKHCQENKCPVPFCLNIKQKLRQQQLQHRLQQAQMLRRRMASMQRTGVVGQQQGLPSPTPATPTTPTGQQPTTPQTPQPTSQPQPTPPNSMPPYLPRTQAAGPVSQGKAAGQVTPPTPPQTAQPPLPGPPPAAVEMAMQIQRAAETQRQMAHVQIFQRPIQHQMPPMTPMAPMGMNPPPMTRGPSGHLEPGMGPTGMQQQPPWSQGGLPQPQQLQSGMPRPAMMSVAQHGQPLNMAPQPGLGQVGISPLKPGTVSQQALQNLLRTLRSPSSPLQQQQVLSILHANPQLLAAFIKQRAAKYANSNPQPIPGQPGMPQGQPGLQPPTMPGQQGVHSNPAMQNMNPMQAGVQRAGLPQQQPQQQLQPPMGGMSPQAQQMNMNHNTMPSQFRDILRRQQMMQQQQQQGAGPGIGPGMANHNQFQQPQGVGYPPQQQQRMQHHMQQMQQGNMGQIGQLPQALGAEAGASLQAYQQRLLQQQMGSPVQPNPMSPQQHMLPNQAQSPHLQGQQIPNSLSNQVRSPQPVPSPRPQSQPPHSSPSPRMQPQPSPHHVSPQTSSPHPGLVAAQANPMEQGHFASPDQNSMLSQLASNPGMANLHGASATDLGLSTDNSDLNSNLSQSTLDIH
Chain of Histone acetyltransferase GCN5 (Q03330 whole entry): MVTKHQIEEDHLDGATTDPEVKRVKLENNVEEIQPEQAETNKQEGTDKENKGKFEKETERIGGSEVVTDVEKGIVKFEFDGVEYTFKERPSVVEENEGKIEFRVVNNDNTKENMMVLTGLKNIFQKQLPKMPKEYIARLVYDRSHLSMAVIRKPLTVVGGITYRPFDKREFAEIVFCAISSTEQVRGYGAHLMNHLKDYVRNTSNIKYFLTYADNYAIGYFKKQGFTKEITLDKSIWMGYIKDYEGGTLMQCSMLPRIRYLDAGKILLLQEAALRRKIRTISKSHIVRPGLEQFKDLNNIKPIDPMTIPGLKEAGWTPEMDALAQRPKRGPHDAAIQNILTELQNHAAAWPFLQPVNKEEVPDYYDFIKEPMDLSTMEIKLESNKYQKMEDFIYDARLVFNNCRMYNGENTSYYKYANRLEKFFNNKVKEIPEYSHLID
Chain of Histone acetyltransferase GCN5 (Saccharomyces cerevisiae S288c) (Q03330 whole entry): as above

As to `Cc1ccc(-c2nc(N)s[n+]2-c2ccccc2)cc1.[Br-]`, the IC50 (as a rule, the concentration at which inhibition is half-maximal) was found to be 5300 nM in data set [1] (read-out: IC50) and 1800 nM in [2] (read-out: IC50). In addition, the outcome in [3], in data set [4], in [5], in data set [7] and in data set [10] was Active. Besides, the Activity entry in [6], in [8], in data set [9] and in data set [11] was “Not Active” in each case.

For the molecule `CNc1nc(-c2ccccc2)[n+](-c2ccc(C)cc2)s1.[Br-]`, the IC50 in data set [1] (read-out: IC50) is 8100 nM; in data set [2] (read-out: IC50), 2000 nM. Further, the outcome in data set [3], in data set [4], in data set [5], in data set [7] and in data set [10] was Active. Moreover, the Activity entry in [6], in data set [8], in [9] and in data set [11] was “Not Active” each time.

In the case of `O=S(=O)(Nc1cc(Sc2nc[nH]n2)c(O)c2ccccc12)c1ccc(Br)cc1`, the IC50 was found to be 5200 nM in [1] (read-out: IC50) and 1100 nM in data set [2] (read-out: IC50). The result in data set [3], in [4], in [5], in data set [7] and in data set [10] was Active. Besides, the Activity entry in data set [6], in data set [8], in data set [9] and in [11] was “Not Active” each time.

Regarding `O=S1(=O)C=C(Sc2nnc(-c3ccncc3)o2)c2ccccc21`, the IC50 in data set [1] (read-out: IC50) is 3700 nM; in data set [2] (read-out: IC50), 6200 nM. Further, the result in data set [3], in [4], in [5], in data set [7] and in data set [10] was Active. Also, the Activity entry in data set [6], in [8], in data set [9] and in data set [11] was “Not Active” each time.

As to `OC(Cn1cncn1)(Cn1cncn1)c1ccc(F)cc1F` [FLUCONAZOLE], the IC50 entry in [1], in [2], in data set [12] and in data set [13] was “Not Active” in each case. Moreover, the outcome in [3], in data set [4] and in [5] was inactive.

As to `O=S1(=O)C=C(Sc2nnc(-c3ccccc3)o2)c2ccccc21`, the IC50 in data set [1] (read-out: IC50) and in data set [2] (read-out: IC50) was 11000 nM in each case. The result in data set [3], in data set [4], in data set [5], in data set [7] and in data set [10] was Active. The Activity result in data set [6], in data set [8], in [9] and in data set [11] was “Not Active” in each case.

`C=C(C)[C@@H](CC=C(C)C)C[C@@]12C[C@@H](CC=C(C)C)C(C)(C)[C@@](CC=C(C)C)(C(=O)C(C(=O)c3ccc(O)c(O)c3)=C1O)C2=O` [GARCINOL]: the results for the IC50 in [1] (read-out: IC50) and in data set [2] (read-out: IC50) were 2600 nM and 1700 nM, respectively. The result in data set [3], in data set [4] and in [5] was inactive.

Take `Cc1ccc(N2C(=O)CC(Sc3nncn3-c3ccccc3)C2=O)cc1` (stereo not given): the IC50 stood at 27000 nM in data set [1] (read-out: IC50), 9800 nM in data set [2] (read-out: IC50), 8600 nM in data set [12] (read-out: IC50) and 11000 nM in data set [13] (read-out: IC50). The result in data set [3], in data set [4], in data set [5], in [7] and in data set [10] was Active. Besides, the Activity entry in data set [6], in [8], in [9] and in data set [11] was “Not Active” throughout.

Take `CCN(CC)c1ccc2c(C)c(-c3ccc(N4C(=O)C=CC4=O)cc3)c(=O)oc2c1`: the values for the IC50 in data set [1] (read-out: IC50), in [2] (read-out: IC50) and in data set [12] (read-out: IC50) were 1100 nM, 260 nM and 260 nM, respectively. Besides, the outcome in data set [3], in data set [4] and in [5] was Active.

For `O=C(O)CSc1cc(NS(=O)(=O)c2ccc(Br)cc2)c2ccccc2c1O`, the IC50 is 1200 nM in data set [1] (read-out: IC50), 330 nM in data set [2] (read-out: IC50), 130 nM in data set [12] (read-out: IC50) and “Not Active” in [13]. Also, the result in data set [3] and in data set [5] was Active. The Activity entry in [6] is “Not Active”; in [8], “Not Active”; in [9], “Active”; in data set [11], “Not Active”.

On to `COc1ccc(-c2nnc(SC3CC(=O)N(c4ccc(Cl)cc4)C3=O)[nH]2)cc1` (stereo not given), for which the IC50 in data set [1] (read-out: IC50) is 6700 nM; in data set [2] (read-out: IC50), 2800 nM. Moreover, the result in data set [3], in data set [4], in data set [5], in data set [7] and in data set [10] was Active. Moreover, the Activity entry in [6], in [8], in data set [9] and in data set [11] was “Not Active” each time.

On to `O=[N+]([O-])c1c(Sc2nnnn2-c2ccccc2)cc(Cl)c2nonc12`, for which the IC50 in data set [1] (read-out: IC50) came to 1600 nM; in data set [2] (read-out: IC50) it was 1100 nM; in data set [12] (read-out: IC50) it was 770 nM; in data set [13] (read-out: IC50) it was 2300 nM. The outcome in [3], in [4], in data set [5], in [7] and in data set [10] was Active. In addition, the Activity result in [6], in data set [8], in data set [9] and in data set [11] was “Not Active” throughout.
